Assay outcomes as filed in PubChem.
Rad51 HR inh: blocks human Rad51 in homologous recombination. hRad51 DNA strand exchange, fluorescence dequenching. inhibition, % at 10 µM. 0.085% of 200,000 active. AID 1385;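 active = inhibition above 40% at the single screening dose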;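 also: 0% = DMSO control wells and 100% = blanks with heterologous ssDNA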
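System: human Rad51 nucleoprotein filaments preassembled on unlabelled ssDNA. Reagent: labelled 47-mer dsDNA for strand exchange. Schedule: 30-min compound preincubation and 15-min exchange, both room temperature. Measured by: FRET fluorescence dequenching, excitation 485 nm, emission 520 nm. Read-out: Fluorescence-based percent inhibition, control- and blank-normalised. Benchmarks: plate controls and plate blanks.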
Arbovirus inh: blocks arbovirus infection. 0.37% of 200,000 active. AID 1251. arbovirus infection cell-based antiviral screen. inhibition, % at 10 µM; in the data active = inhibition above about 30%
PKD1 kinase inh: inhibitors of human PKD1 kinase; Q15139; PKD1 kinase fluorescence polarization assay; inhibition, % (test concentration not listed); 0.056% of 200,000 active
Target sequence (Q15139 whole entry, looked up): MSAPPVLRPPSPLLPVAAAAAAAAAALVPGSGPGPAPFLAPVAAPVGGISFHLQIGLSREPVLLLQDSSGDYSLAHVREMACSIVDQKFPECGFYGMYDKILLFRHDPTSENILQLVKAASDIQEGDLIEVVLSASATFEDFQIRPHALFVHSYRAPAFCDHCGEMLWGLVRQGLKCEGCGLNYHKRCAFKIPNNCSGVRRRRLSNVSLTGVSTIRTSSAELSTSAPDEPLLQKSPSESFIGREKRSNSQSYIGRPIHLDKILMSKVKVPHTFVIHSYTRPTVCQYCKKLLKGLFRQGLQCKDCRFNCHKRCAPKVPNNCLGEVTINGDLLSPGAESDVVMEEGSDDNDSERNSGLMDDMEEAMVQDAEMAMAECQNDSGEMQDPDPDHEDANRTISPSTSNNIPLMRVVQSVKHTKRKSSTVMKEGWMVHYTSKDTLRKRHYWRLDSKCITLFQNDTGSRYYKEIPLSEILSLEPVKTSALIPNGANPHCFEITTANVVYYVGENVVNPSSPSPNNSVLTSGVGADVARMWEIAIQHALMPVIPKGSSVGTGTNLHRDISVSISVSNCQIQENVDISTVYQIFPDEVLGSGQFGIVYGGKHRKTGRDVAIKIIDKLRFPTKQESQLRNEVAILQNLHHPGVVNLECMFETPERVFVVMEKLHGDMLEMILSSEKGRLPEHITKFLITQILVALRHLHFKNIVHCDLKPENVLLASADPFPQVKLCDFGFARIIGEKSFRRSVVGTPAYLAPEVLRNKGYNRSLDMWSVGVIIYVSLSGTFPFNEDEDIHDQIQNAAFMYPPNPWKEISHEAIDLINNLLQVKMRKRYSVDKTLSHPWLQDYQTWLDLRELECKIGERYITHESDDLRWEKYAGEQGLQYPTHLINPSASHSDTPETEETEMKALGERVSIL
CHOP inhibitor: CHOP inhibition in unfolded protein response | CHO-K1 CHOP-promoter luciferase, tunicamycin-induced, 15-18 h | inhibition, % at 10 µM | 3.8% of 220,000 active | AID 2732;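 active = compounds that reduced the stress-induced luciferase reporter signal by more than about 70% of percent inhibition, limit read from the data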;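 also: 0% = tunicamycin plus vehicle and 100% = wells without tunicamycin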
Wee1 stabilizer: inhibitors of human Wee1 degradation | 1.2% of 220,000 active | AID 1321 | P30291 | reporter increase, % at 5 µM | HeLa Luc-Wee1K328M stability, luciferase luminescence; 100% = proteasome inhibitor MG132 effect;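 active = activation above the mean of all tested compounds plus 3 SD, set per screening run, cut at about 8.8% in these data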;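 also: cells exposed to compound for 20 h before luminescence read; 0% = DMSO alone and 100% = MG132 at 30 µM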
Lmaj promast: Leishmania major promastigote growth inhibition; Leishmania major promastigotes, resazurin fluorescence viability; inhibition, % at 10 µM; 9% of 200,000 active; AID 1063;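 also: promastigotes grown with compound for 44 hours at 28 °C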
Lmaj promast 1uM: inhibitors of Leishmania major promastigote growth, repeat at 1 uM; AID 1258; L. major promastigote growth, resazurin fluorescence, 48 h; 13% of 1,100 active; shares compounds with Lmaj promast; inhibition, % at 1 µM;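 active = inhibition above about 50% in both repeat tests, limit read from the data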
An asterisk follows results filed as active; · = not tested or not shown. Hits are enriched below; roughly 12% of the tested compounds scored in any of these assays. Rule as the data show it, unless noted: active = inhibition above about 50%; inactive = the rest.

SMILES	Rad51 HR inh	Arbovirus inh	PKD1 kinase inh	CHOP inhibitor	Wee1 stabilizer	Lmaj promast	Lmaj promast 1uM
CCOc1ncccc1C(=O)OCC(=O)c1cc(OC)c(OC)c(OC)c1	8	·	·	-2	4	·	·
CN(c1ccc(C(=O)N2CCN(Cc3ccc4c(c3)OCO4)CC2)cc1)S(C)(=O)=O	2	5	-5	22	-1	-6	·
O=C(O)CCC(=O)Nc1ccc(N2CCCCCC2)cc1	·	12	5	38	-3	97*	94*
CNC(=S)SCCOc1ccccc1	21	·	·	15	1	·	·
O=C1CSC(c2cn(-c3ccccc3)nc2-c2cc3ccccc3oc2=O)N1Cc1ccccc1 (stereo unspecified)	-5	-6	7	7	5	61*	1
O=[N+]([O-])c1ccccc1S(=O)(=O)Oc1ccc(C(=S)N2CCOCC2)cc1	·	12	-3	47	-2	81*	-22
C=CCn1cccc(/C=C/C(=O)c2ccc(C(C)(C)C)cc2)c1=S	10	-37	-9	46	-3	100*	66*
CCOC(=O)c1ccc(N2C(=O)c3n[nH]c(-c4ccco4)c3C2c2cccc([N+](=O)[O-])c2)cc1 (stereo unspecified)	10	-26	-4	71*	1	96*	-5
O=C(NC(=S)N1CCN(c2nc(-c3ccccc3)cs2)CC1)c1cncc(Br)c1	5	-15	0	12	-1	-6	·
CCC(=O)N(CCC1(c2ccccc2OC)CCOC(C(C)C)C1)Cc1ccco1 (stereo unspecified)	14	·	·	-1	-2	·	·
CCN(CC)C(=O)CSc1nc2cc3c(cc2c(=O)n1CCCCCC(=O)NCc1ccc(OC)cc1)OCO3	14	-9	7	4	6	3	·
Cc1cc2cccc(C)c2nc1SCC(=O)N(C)c1nc(-c2ccccc2)cs1	-4	-2	-7	17	2	-3	·
CCNC(=S)N(Cc1c(C)noc1C)c1ccccc1	3	2	0	17	1	51*	-6
CCOc1ccc(C(=O)NC(=S)Nc2ccccc2N2CCC(C)CC2)cc1[N+](=O)[O-]	3	3	-8	-4	0	3	·
O=C(CCn1c(=S)oc2ccccc21)Nc1cccc(O)c1	·	-2	-8	25	-3	4	·
COc1ccc(-c2cn3c4c(sc3n2)CCCC4)cc1	2	-10	2	9	3	46	·
Cc1cc(C)n2nc(C(=O)Nc3ccc4c(c3)CCC4)nc2n1	9	-3	-2	-8	-3	5	·
O=C(O)c1cc2c(s1)-c1ccccc1CC2	-2	1	-5	23	-2	53*	-12
COCCn1c(NCc2ccco2)nc2c1c(=O)[nH]c(=O)n2C	10	-1	3	7	-1	-5	·
COCCN(CCOC)S(=O)(=O)c1ccc(C(=O)Nc2c(C)n(C)n(-c3ccccc3)c2=O)cc1	8	·	·	12	4	·	·
O=C(NCc1ccco1)/C(=C\c1cccs1)NC(=O)c1cccs1	8	1	-4	6	3	-1	·
CC(=O)OC1C(N2CCCCC2)c2c(ccc(/C=C/C(=O)N3CCCCC3)c2O)OC1(C)C (stereo unspecified)	10	-6	-8	77*	-1	73*	-22
C/C(=N/O)c1ccccn1	-4	0	8	26	3	-6	·
OC1CCN(Cc2nc(Cc3ccccc3Cl)no2)CC1	5	2	-1	49	-1	1	·
OCC1NC[C@@H](O)C(O)[C@@H]1O (stereo partly specified)	·	·	·	16	·	·	·
SMILES	Rad51 HR inh	Arbovirus inh	PKD1 kinase inh	CHOP inhibitor	Wee1 stabilizer	Lmaj promast	Lmaj promast 1uM
CN(c1ccccc1)S(=O)(=O)c1cc(C(=O)N2CCN(c3ccccn3)CC2)ccc1Cl	-9	1	1	11	4	90*	-1
Cc1cc(OCc2nc(-c3ccncc3)no2)cc(C)c1Cl	-2	1	-5	33	-2	-2	·
Cc1cc(=O)[nH]c(/N=C(\N)Nc2ccc(SC(F)F)cc2)n1	14	-2	-5	7	-1	-8	·
CNc1ccccc1C(C)(C)c1cc(-c2cccc(Br)c2)no1	·	8	-4	52	-3	99*	88*
CC1=CC2(O)OCCN(CCO)C2=CC1=O (stereo unspecified)	-5	1	-6	-7	0	99*	-10
c1ccc(N2CCN(c3ccccc3)C2c2cccs2)cc1	-26	-11	2	28	-1	94*	-6
Cc1cc(C)n2[nH]c(=O)c(N=Nc3ccc(S(N)(=O)=O)cc3)c2n1	1	0	-9	2	1	-6	·
CC(OC(=O)CC(NC(=O)c1ccccc1Cl)c1ccccc1)C(=O)Nc1cccc(Cl)c1Cl (stereo unspecified)	19	0	-11	28	2	9	·
Cc1cc(=O)oc2cc(OCCSCCN3CCCCC3)ccc12	18	·	·	6	-2	·	·
COc1cccc(COc2ccccc2C2Nc3ccc(Br)cc3C(=O)N2NC(=O)c2ccncc2)c1 (stereo unspecified)	·	-3	7	56	-1	100*	-20
Cn1c(SCCN2CCCCC2)nnc1-c1ccccc1Br	0	4	2	39	3	73*	-2
CC(=O)N[C@@H](Cc1c[nH]c2ccccc12)C(=O)OCc1cc(C(F)(F)F)cc(C(F)(F)F)c1	·	·	·	-15	·	·	·
CCOC(=O)c1csc(N)c1-c1ccc([N+](=O)[O-])cc1	12	·	·	30	-2	·	·
Cc1noc(/C=C/c2ccco2)c1S(=O)(=O)N1CCC(C(=O)NCc2ccco2)CC1	-5	-3	6	3	0	77*	-15
O=C(NCCc1c[nH]c2ccccc12)C(=O)Nc1ccccc1	3	-14	-8	-15	6	-5	·
CCN(CC)c1ccc(/C=N/NC(=O)c2cccc(S(=O)(=O)N3CCOCC3)c2)c(O)c1	5	-21	3	53	-3	100*	-31
C/C(=N\Nc1ccc2nncn2n1)c1cccs1	9	·	·	8	-2	·	·
CC(C)C(=O)NC(Nc1cccc2cccnc12)C(Cl)(Cl)Cl (stereo unspecified)	4	8	-13	-2	3	22	·
Cc1nc2ccc(Cl)cc2c(-c2ccccc2F)c1CC(=O)O	8	2	2	-2	4	62*	-13
COc1ccc(C2CC(C)=C(C#N)S(=O)(=O)C2C#N)cc1 (stereo unspecified)	-12	·	·	-1	3	·	·
Clc1ccc(-c2nnc(-c3ccco3)nc2N2CCCCC2)cc1	4	-9	2	43	-2	64*	25
Cc1cc(/C=N/n2cnnc2)c(C)n1-c1cccc(Cl)c1	·	-15	3	0	4	85*	12
Cc1ccc(NC(=O)N2CCCN(Cc3ccc(F)cc3)C2)cc1C	-5	-37	0	20	-1	94*	53*
